Experimental data taken from publication PMC8336483 (Chemical Science, 2021).

Tested on: MDA-MB-231 cells
Type: cell-based, human
Conditions: 1 h incubation
Method in brief: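 MDA-MB-231 cells incubated 1 h with fluorescent conjugates or linker-functionalised fluorescein, then analysed by fluorescence correlation spectroscopy in the cytoplasm. Probe hydrodynamic radii and cytoplasmic viscosity were first determined by FCS. Cytoplasmic diffusion coefficients came from autocorrelation curves and were compared with values predicted for free diffusion using a cytoplasm viscosity model.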

In the case of FAM-PEG, the “FCS autocorrelation of fluorescence signal in cells” value was “no autocorrelation of fluorescence signal was detected”.
